What was measured:
HCC2429 cells [1] = test: Apoptosis screen of peptide library; format: cell-based, human; conditions: representative experiment, Figure 1A, quadruplicate
How it was run: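 A library of 155 peptides (5–15 residues) spanning the 34 EGF-like repeats of the Notch3 ECD was screened. HCC2429 and HeLa cells were seeded at 3,000 cells per well in 384-well format. Annexin V Alexa Fluor 680 (1:2,200 in RPMI) and peptide solution (0.1 mg/ml in RPMI before addition) were added. After overnight incubation, fluorescence was read on an FMAT 8100 HTS system, in quadruplicate per peptide.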

HCC2429 cells [2] = test: Apoptosis assay; format: cell-based, human; conditions: HCC2429, 24 hours, serum-free RPMI, flow cytometry; Figure 2D
How it was run: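 HCC2429 cells were exposed for 24 hours in serum-free RPMI to Notch3 ECD-derived peptides or peptide–Fc fusion proteins. The concentration was not given. Apoptotic fraction was measured with an Annexin V-FITC kit on a flow cytometer, with a γ-secretase inhibitor as positive control. Comparisons used the Wilcoxon rank-sum test, with significance at P < 0.05.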

Substance | Induction of apoptosis (fluorescence, FMAT 8100 HTS) (HCC2429 cells [1]) | Apoptosis (Annexin V-FITC) (HCC2429 cells [2])
CATAV [Peptide N102] | induced apoptosis | –
CFHGAT [Peptide N103] | induced apoptosis | –
CLNGGS [Peptide N132] | induced apoptosis | –
CVCVNGWTGES [Peptide N17] | – | highest apoptotic activity

Reference: publication PMC3210016 (Cancer research, 2010)
